# Results: paper PMC5412920 (Journal of Clinical Pharmacology, 2016)
# Where two headings read alike, the source gives them in different places.
# Experiments:
# [1] = type: in vivo, human; details: for AUCu, geometric least-squares mean / Cmax,u, geometric least-squares mean / AUCu / Cmax,u: unbound
# [2] = Renal impairment study: excretion in urine and blood dialysate; type: in vivo, human
# Method in brief: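 Subjects were ESRD patients on haemodialysis or healthy subjects with creatinine clearance >80 mL/min, each given 50 mg orally while fasted. ESRD patients were dosed once after dialysis and, after a washout of ≥7 days, once 1 h before dialysis. Urine was collected predose and in intervals to 72 h. Dialysate spot samples were taken every 30 min, and parameters were derived by the area under the excretion rate curve method. Analysis was by LC-MS/MS.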
# [3] = cited from earlier work
# [4] = Hepatic impairment study: safety and tolerability; type: in vivo, human
# Method in brief: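 Adverse events were collected from screening until follow-up at 7–14 days postdose and coded by System Organ Class and preferred term (MedDRA 17.0). Vital signs, ECGs and clinical laboratory tests were also recorded. Single fasted oral doses were 50 mg (mild), 50 or 25 mg (moderate), 20 mg (severe Child-Pugh) and 50 mg (healthy).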
# [5] = system: plasma proteins; assay: Unbound fraction in plasma; type: in vitro ADME, human
# Method in brief: (§1)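 Unbound fraction was measured in human plasma by ultrafiltration after a single oral dose. Ultrafiltrate was analysed by LC-MS/MS in MRM mode with carbon-13 internal standards. Within each subject, the mean percentage unbound from 3 results was applied to all of that subject's samples to give the average fraction unbound (fu,av).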
# [6] = Unbound fraction in plasma; type: in vitro ADME, human; details: human, plasma, oral, fu,av, hepatic impairment study, median (min-max)
# Method in brief: as §1
# [7] = Hepatic impairment study: excretion in urine; type: in vivo, human
# Method in brief: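 Urine from hepatic-impairment and healthy subjects was collected at −12 to 0 h predose, then 0–6, 6–12, 12–24, 24–36 and 36–48 h, and every 24 h to 120 h after a single oral dose. Dosing followed an overnight fast, with fasting until 4 h postdose. Analytes were measured by LC-MS/MS (positive electrospray, MRM) against carbon-13 internal standards.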
# [8] = type: in vivo, human; details: for tmax / half-life: human, plasma, oral; for tmax: median (min-max); for half-life: arithmetic mean (SD); for AUCu/dose, geometric least-squares mean / Cmax,u/dose, geometric least-squares mean: unbound
# [9] = Renal impairment study: safety and tolerability; type: in vivo, human
# Method in brief: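 In the renal-impairment study, adverse events were recorded from screening until follow-up and coded by System Organ Class and preferred term (MedDRA 17.0). Vital signs, ECGs and clinical laboratory tests were also recorded. All subjects received a single fasted oral 50 mg dose. Healthy subjects returned for follow-up 3–7 days later.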
# [10] = system: MEK1; details: cited from earlier work
# [11] = healthy subjects, 50 mg, geometric mean (gCV%)
# [12] = ESRD, treatment period 1 (50 mg after dialysis), geometric mean (gCV%)
# [13] = non-Asian patients, 75 mg twice daily, used as exposure limit
# [14] = severe hepatic impairment, 20 mg
# [15] = moderate hepatic impairment, 50 or 25 mg
smiles,measurement,setting,value
Cn1cnc2c(F)c(Nc3ccc(Br)cc3Cl)c(C(=O)NOCCO)cc21 [Selumetinib],AUC lower in the ESRD group (dosed post dialysis) vs healthy subjects,[1]; 50 mg,28%
same,AUC lower when dosed before vs after dialysis,"[1]; ESRD, 50 mg",17%
same,Cmax lower when dosed before vs after dialysis,"[1]; ESRD, 50 mg",30%
same,CL/F,[1]; [11],19.1 L/h
same,Cmax,"[1]; human, plasma, oral, 50 mg, Cmax, healthy subjects, geometric mean (gCV%)",863 ng/mL
same,half-life,"[1]; human, plasma, oral, 50 mg, t1/2, healthy subjects, arithmetic mean (SD)",7.34 h
same,"AUCu, geometric least-squares mean","[1]; ESRD, treatment period 1",10.25 ng·h/mL
same,"Cmax,u, geometric least-squares mean","[1]; ESRD, treatment period 1",3.95 ng/mL
same,AUCu,[1]; [12],10.3 (20.1) ng·h/mL
same,"Cmax,u",[1]; [12],3.95 (34.7) ng/mL
same,"AUCu, geometric least-squares mean",[1]; healthy subjects,10.55 ng·h/mL
same,"Cmax,u, geometric least-squares mean",[1]; healthy subjects,3.48 ng/mL
same,AUCu,[1]; [11],10.6 (23.0) ng·h/mL
same,"Cmax,u",[1]; [11],3.48 (42.5) ng/mL
same,dose excreted in dialysate,"[2]; ESRD, dosed 1 h before dialysis",0.92%
same,fraction excreted in urine,"[2]; healthy subjects, 50 mg",0.49%
same,clearance,"[2]; human, blood dialysate, oral, 50 mg",9.63 mL/min
same,dialysis clearance in ESRD as percentage of CL/F in the healthy subjects group,[2]; in vivo,approximately 3%
same,dose linearity of pharmacokinetics,[3]; healthy volunteers,linear pharmacokinetics up to 75 mg
same,mean steady-state AUC(0-12),[3]; [13],4736 ng·h/mL
same,mean steady-state Cmax,[3]; [13],1307 ng/mL
same,"most frequently reported AEs, diarrhea and vomiting, each",[4]; all 32 subjects (N = 2 each),6.3%
same,subjects reporting at least 1 AE,"[4]; all 32 subjects, mild or moderate severity",15.6%
same,tolerability,[4]; single oral dose 20-50 mg,well tolerated
same,difference of unbound fraction compared with healthy subjects,"[5]; hepatic impairment study, mild or moderate impairment",≤ 20%
same,increase in the unbound fraction compared with healthy subjects,"[5]; hepatic impairment study, severe impairment",~90%
same,fraction unbound,"[5]; human, plasma, oral, 50 mg, fu,av, renal impairment study, healthy subjects, median (min-max)",0.004
same,fraction unbound,"[6]; 20 mg, severe impairment",0.0065
same,fraction unbound,"[6]; 50 mg, healthy subjects",0.0035
same,fraction unbound,"[6]; 50 mg, mild impairment",0.0028
same,fraction unbound,"[6]; 50 mg, moderate impairment, 50 mg dose only",0.003
same,dose excreted in urine,"[7]; healthy subjects, 50 mg",0.44%
same,dose excreted in urine,"[7]; mild hepatic impairment, 50 mg",0.46%
same,dose excreted in urine,[7]; moderate hepatic impairment,0.50%
same,dose excreted in urine,[7]; [14],0.90%
same,"AUC/dose, geometric least-squares mean","[8]; healthy subjects, 50 mg",53.64 ng·h/mL/mg
same,"Cmax/dose, geometric least-squares mean","[8]; healthy subjects, 50 mg",18.88 ng/mL/mg
same,tmax,"[8]; 20 mg, severe hepatic impairment",1 h
same,half-life,"[8]; 50 mg, t1/2, healthy subjects",8.02 h
same,half-life,"[8]; 50 mg, t1/2, mild hepatic impairment",7.72 h
same,half-life,"[8]; 50 mg, t1/2, moderate hepatic impairment, 50 mg dose only",9.92 h
same,tmax,"[8]; 50 mg, healthy subjects",1 h
same,tmax,"[8]; 50 mg, mild hepatic impairment",1.25 h
same,tmax,"[8]; 50 mg, moderate hepatic impairment, 50 mg dose only",1 h
same,AUC/dose lower than in healthy subjects,[8]; mild hepatic impairment,14%
same,Cmax/dose lower than in healthy subjects,[8]; mild hepatic impairment,22%
same,"AUC/dose, geometric least-squares mean","[8]; mild hepatic impairment, 50 mg",45.93 ng·h/mL/mg
same,"Cmax/dose, geometric least-squares mean","[8]; mild hepatic impairment, 50 mg",14.82 ng/mL/mg
same,AUC/dose higher than in healthy subjects,[8]; moderate hepatic impairment,59%
same,Cmax/dose higher than in healthy subjects,[8]; moderate hepatic impairment,25%
same,"AUC/dose, geometric least-squares mean",[8]; [15],85.11 ng·h/mL/mg
same,"Cmax/dose, geometric least-squares mean",[8]; [15],23.57 ng/mL/mg
same,AUC/dose higher than in healthy subjects,[8]; severe hepatic impairment,57%
same,"AUC/dose, geometric least-squares mean",[8]; [14],84.29 ng·h/mL/mg
same,"Cmax/dose, geometric least-squares mean",[8]; [14],18.53 ng/mL/mg
same,"AUCu/dose, geometric least-squares mean","[8]; healthy subjects, 50 mg",0.1837 ng·h/mL/mg
same,"Cmax,u/dose, geometric least-squares mean","[8]; healthy subjects, 50 mg",0.06473 ng/mL/mg
same,"AUCu/dose, geometric least-squares mean","[8]; mild hepatic impairment, 50 mg",0.1271 ng·h/mL/mg
same,"Cmax,u/dose, geometric least-squares mean","[8]; mild hepatic impairment, 50 mg",0.04094 ng/mL/mg
same,"AUCu/dose, geometric least-squares mean",[8]; [15],0.2585 ng·h/mL/mg
same,"Cmax,u/dose, geometric least-squares mean",[8]; [15],0.07165 ng/mL/mg
same,"AUCu/dose, geometric least-squares mean",[8]; [14],0.5828 ng·h/mL/mg
same,"Cmax,u/dose, geometric least-squares mean",[8]; [14],0.1280 ng/mL/mg
same,AEs reported,"[9]; healthy subjects, 50 mg",No AEs were reported
same,tolerability,[9]; single oral dose 50 mg,well tolerated
Cn1cnc2c(F)c(Nc3ccc(Br)cc3Cl)c(C(N)=O)cc21 [selumetinib amide],plasma concentrations,"[1]; renal impairment study, largely below the lower limit of quantification",< 2 ng/mL
same,less active than selumetinib,[10],up to 50 fold
same,plasma concentrations,"[8]; hepatic impairment study, largely below the lower limit of quantification",< 2 ng/mL
